Source: ChEMBL document CHEMBL1143930, “S-Euglobals: biomimetic synthesis, antileishmanial, antimalarial, and antimicrobial activities” (Bioorg Med Chem, 2008)
In brackets after ≈: the same amount, converted by molar mass. Activity calls are given as the source filed them. No cut-off for these calls is given here.

Tests used:
Leishmania donovani = assay: Antileishmanial activity against Leishmania donovani promastigotes after 48 hrs by Alamar blue assay; assay type: functional, organism-based
In short: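 L. donovani promastigotes were grown in RPMI 1640 with 10% fetal calf serum at 26 C. A 3-day-old culture was diluted to 5 × 10^5 promastigotes/mL, and drug dilutions were made directly in the cell suspension. After 48 h at 26 C, growth was read by Alamar Blue fluorescence (ex 544/em 590 nm). IC50 and IC90 came from percent growth versus concentration curves.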

BT-549 [1] = assay: Cytotoxicity against human BT549 cells by neutral red assay; assay type: functional, cell-based
In short: (§1)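 Cells were seeded at 25,000 per well and incubated 24 h. Test samples were added at a range of concentrations, followed by a further 48 h incubation. Viable cells were quantified by Neutral Red uptake, and IC50 was read from dose curves of percent growth versus concentration.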

Staphylococcus aureus = assay: Antibacterial activity against methicillin-resistant Staphylococcus aureus; assay type: functional, organism-based
In short: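 Modified NCCLS broth microdilution. Samples in DMSO serially diluted in 0.9% saline, tested in duplicate. Inoculum set against 0.5 McFarland standard by absorbance at 630 nm, then diluted in broth. Growth, solvent and media controls included. Plates read at 630 nm before and after incubation. IC50 from percent growth vs concentration; MIC = lowest concentration with no detectable growth.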

Candida albicans = assay: Antifungal activity against Candida albicans; assay type: functional, organism-based
In short: (§2)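 Modified NCCLS broth microdilution. Samples in DMSO were serially diluted in 0.9% saline and tested in duplicate. Inocula were matched to the 0.5 McFarland standard by absorbance at 630 nm, then diluted in broth. Growth, solvent and media controls were included. Plates were read at 630 nm before and after incubation, and IC50 was taken from percent growth versus concentration.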

Cryptococcus neoformans = assay: Antifungal activity against Cryptococcus neoformans; assay type: functional, organism-based; in short: as §2
Aspergillus fumigatus = assay: Antifungal activity against Aspergillus fumigatus; assay type: functional, organism-based; in short: as §2
SK-MEL [2] = assay: Cytotoxicity against human SKMEL cells by neutral red assay up to 25 ug/mL; assay type: functional, cell-based; in short: as §1
KB [3] = assay: Cytotoxicity against human KB cells by neutral red assay up to 25 ug/mL; assay type: functional, cell-based; in short: as §1
SK-OV-3 [4] = assay: Cytotoxicity against human SK-OV3 cells by neutral red assay up to 25 ug/mL; assay type: functional, cell-based; in short: as §1
Vero [5] = assay: Cytotoxicity against african green monkey Vero cells by neutral red assay up to 25 ug/mL; assay type: cell-based; conditions: chlorocebus sabaeus; in short: as §1
[6] = Cytotoxicity against pig LLC-PK11 cells by neutral red assay up to 25 ug/mL; assay type: cell-based, Sus scrofa; in short: as §1
KB [7] = assay: Cytotoxicity against human KB cells by neutral red assay; assay type: functional, cell-based; in short: as §1
SK-OV-3 [8] = assay: Cytotoxicity against human SK-OV3 cells by neutral red assay; assay type: functional, cell-based; in short: as §1
Vero [9] = assay: Cytotoxicity against african green monkey Vero cells by neutral red assay; assay type: cell-based; conditions: chlorocebus sabaeus; in short: as §1
[10] = Cytotoxicity against pig LLC-PK11 cells by neutral red assay; assay type: cell-based; conditions: Sus scrofa; in short: as §1
BT-549 [11] = assay: Cytotoxicity against human BT549 cells by neutral red assay up to 25 ug/mL; assay type: functional, cell-based; in short: as §1
SK-MEL [12] = assay: Cytotoxicity against human SKMEL cells by neutral red assay; assay type: functional, cell-based; in short: as §1

| Structure (SMILES) | IC50 (Leishmania donovani) [µg/mL] | IC50 (BT-549 [1]) [µg/mL] | IC50 (Staphylococcus aureus) [µg/mL] | Activity (Candida albicans) | Activity (Cryptococcus neoformans) | Activity (Aspergillus fumigatus) | Activity (SK-MEL [2]) | Activity (KB [3]) | Activity (SK-OV-3 [4]) | Activity (Vero [5]) | Activity [6] | IC50 (KB [7]) [µg/mL] | IC50 (SK-OV-3 [8]) [µg/mL] | IC50 (Vero [9]) [µg/mL] | IC50 [10] [µg/mL] | Activity (Leishmania donovani) | Activity (BT-549 [11]) | IC50 (SK-MEL [12]) [µg/mL] | MIC (Staphylococcus aureus) [µg/mL] | IC90 (Leishmania donovani) [µg/mL] |
| --- | --- | --- | --- | --- | --- | --- | --- | --- | --- | --- | --- | --- | --- | --- | --- | --- | --- | --- | --- | --- |
| CC(C)CC(=O)c1c(O)c(C=O)c(O)c2c1O[C@@]1(CO)[C@@H](C2)C[C@H]2C[C@@H]1C2(C)C | 30 (≈ 74.5 µM) | 22.5 (≈ 55.9 µM) | 10 (≈ 24.8 µM) | inactive | inactive | inactive | inactive | inactive | inactive | Not Active | Not Active | – | – | – | – | – | – | – | – | – |
| CC(C)CC(=O)c1c(O)c(C=O)c(O)c2c1O[C@@]1(CCO)[C@@H](C2)C[C@H]2C[C@@H]1C2(C)C | 32 (≈ 76.8 µM) | > 25 | 5 (≈ 12 µM) | inactive | inactive | inactive | inactive | – | – | – | – | > 25 | > 25 | > 25 | > 25 | – | – | – | – | – |
| CC(C)CC(=O)c1c(O)c2c(c(C(=O)CC(C)C)c1O)O[C@@]1(CC2)[C@H]2CC[C@H](C2)C1(C)C | – | – | – | inactive | inactive | inactive | inactive | inactive | inactive | Not Active | Not Active | – | – | – | – | inactive | inactive | – | – | – |
| CC1(C)[C@H]2C[C@@H]3Cc4c(O)c(C=O)c(O)c(C=O)c4O[C@]3(CCO)[C@@H]1C2 | 22 (≈ 61 µM) | – | – | inactive | inactive | inactive | inactive | inactive | inactive | Not Active | Not Active | – | – | – | – | – | inactive | – | – | – |
| CC(C)CC(=O)c1c(O)c2c(c(C(=O)CC(C)C)c1O)O[C@]1(CC2)CC[C@@H]2C[C@H]1C2(C)C | – | – | – | inactive | inactive | inactive | inactive | inactive | inactive | Not Active | Not Active | – | – | – | – | inactive | inactive | – | – | – |
| CC1(C)[C@H]2C[C@@H]3Cc4c(O)c(C=O)c(O)c(C=O)c4O[C@]3(CO)[C@@H]1C2 | – | 25 (≈ 72.2 µM) | – | inactive | inactive | inactive | – | – | inactive | Not Active | Not Active | – | – | – | – | inactive | – | 25 (≈ 72.2 µM) | – | – |
| O=C(O)c1cn(C2CC2)c2cc(N3CCNCC3)c(F)cc2c1=O [CIPROFLOXACIN] | – | – | – | – | – | – | – | – | – | – | – | – | – | – | – | – | – | – | 0.25 (≈ 0.754 µM) | – |
| C[C@@H]1[C@H](O)[C@@H](C)/C=C/C=C/C=C/C=C/C=C/C=C/C=C/[C@H](O[C@@H]2O[C@H](C)[C@@H](O)[C@H](N)[C@@H]2O)C[C@@H]2O[C@](O)(C[C@@H](O)C[C@@H](O)[C@H](O)CC[C@@H](O)C[C@@H](O)CC(=O)O[C@H]1C)C[C@H](O)[C@H]2C(=O)O [AMPHOTERICIN B] | 0.19 (≈ 0.206 µM) | – | – | – | – | – | – | – | – | – | – | – | – | – | – | – | – | – | – | 0.36 (≈ 0.39 µM) |
| CC(C)CC(=O)c1c(O)c2c(c(C(=O)CC(C)C)c1O)O[C@]1(C)C[C@@H]3[C@H](C[C@@H]1C2)C3(C)C | – | – | – | inactive | inactive | inactive | inactive | inactive | inactive | Not Active | Not Active | – | – | – | – | inactive | inactive | – | – | – |
| CC(C)CC(=O)c1c(O)c2c(c(C(=O)CC(C)C)c1O)O[C@@]1(CO)[C@@H](C2)C[C@H]2C[C@@H]1C2(C)C | 24 (≈ 52.3 µM) | 25 (≈ 54.5 µM) | – | inactive | inactive | inactive | inactive | inactive | inactive | – | Not Active | – | – | > 25 | – | – | – | – | – | – |
| CC1(C)[C@H]2[C@@H]1CC[C@@H]1Cc3c(O)c(C=O)c(O)c(C=O)c3O[C@@]12C | 20 (≈ 60.5 µM) | > 25 | – | inactive | inactive | inactive | inactive | – | inactive | Not Active | Not Active | 20 (≈ 60.5 µM) | – | – | – | – | – | – | – | 40 (≈ 121 µM) |
